Test [1] can be described thus: Inhibition of AmpC beta lactamase (unknown origin) at 10 uM incubated for 5 mins in presence of vasopressin. A digest of the protocol:
(§1)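 AmpC β-lactamase (1 nM) in 50 mM potassium phosphate pH 7.0 at room temperature; compound at 10 μM final from 10 mM DMSO stock, with or without 5 min preincubation with 1 μM vasopressin; enzyme incubated with sample 5 min, reaction started with 69 μM CENTA; absorbance change at 405 nm followed 2.5 min; quadruplicate.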

A short description of test [2]: Inhibition of AmpC beta lactamase (unknown origin) at 10 uM incubated for 5 mins. The procedure, abridged:
as §1

For test [3], the target named is T1, Vasopressin V2 receptor (Homo sapiens, UniProt P30518). In words: Inhibition of vasopressin V2 receptor (unknown origin) assessed as change in intracellular calcium levels incubated with compound treated with Tween-80 by fluorometric analysis. It counts as functional, cell-based.
T1 sequence (P30518 whole entry): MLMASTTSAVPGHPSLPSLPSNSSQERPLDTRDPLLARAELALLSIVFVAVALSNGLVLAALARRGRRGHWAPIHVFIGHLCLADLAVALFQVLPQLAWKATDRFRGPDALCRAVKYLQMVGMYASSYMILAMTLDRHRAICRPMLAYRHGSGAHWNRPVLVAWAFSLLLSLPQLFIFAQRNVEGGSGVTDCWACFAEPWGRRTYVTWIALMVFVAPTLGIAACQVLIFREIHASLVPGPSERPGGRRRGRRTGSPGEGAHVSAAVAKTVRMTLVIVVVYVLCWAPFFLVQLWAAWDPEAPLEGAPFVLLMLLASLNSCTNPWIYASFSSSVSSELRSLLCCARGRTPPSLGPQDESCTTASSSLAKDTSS
The target in test [4] is T1, Vasopressin V2 receptor. In words: Inhibition of vasopressin V2 receptor (unknown origin) assessed as change in intracellular calcium levels treated with centrifuged compound solution by fluorometric analysis. In kind it is functional, cell-based.
Test [5] concerns the target T2, C-C chemokine receptor type 4 (Homo sapiens) (UniProt P51679).
T2 sequence (whole entry): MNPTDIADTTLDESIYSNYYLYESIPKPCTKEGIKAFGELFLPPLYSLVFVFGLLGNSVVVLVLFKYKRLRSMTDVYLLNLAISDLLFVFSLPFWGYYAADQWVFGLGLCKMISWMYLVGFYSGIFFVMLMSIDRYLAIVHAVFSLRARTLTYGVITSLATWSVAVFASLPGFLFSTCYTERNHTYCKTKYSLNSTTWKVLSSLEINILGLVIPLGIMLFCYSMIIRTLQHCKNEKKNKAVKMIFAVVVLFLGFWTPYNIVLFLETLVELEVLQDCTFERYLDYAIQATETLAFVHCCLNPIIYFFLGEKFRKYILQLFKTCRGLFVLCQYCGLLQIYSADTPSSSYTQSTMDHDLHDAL
In words: (§2) Inhibition of CCL22-stimulated CCR4 in human HTLA cells pre-incubated for 20 mins with centrifuged compound solution measured on day 4 by beta arrestin-recruitment mediated luciferase reporter gene assay. In kind it is cell-based. A digest of the protocol:
(§3)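 HTLA cells (stable β-arrestin2-TEV protease fusion, tTA-dependent firefly luciferase) transfected by CaPO4 with receptor-V2-tTA construct; next day plated 20 000 cells/well in 1% dialyzed FBS; day 3 serum-free DMEM; compound 0.001 nM–100 μM final in HBSS/20 mM HEPES pH 7.4 for 20 min, then 1 μM agonist overnight, 37 °C; day 4 luminescence after Bright-Glo 30 min; normalized to vehicle and reference; sigmoidal fit.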
For orientation: Reporter assays use an easily measured gene product as a stand-in for the process of interest.

Test [6] concerns the target T3, C-X-C chemokine receptor type 1 (Homo sapiens) (UniProt P25024).
T3 sequence (whole entry): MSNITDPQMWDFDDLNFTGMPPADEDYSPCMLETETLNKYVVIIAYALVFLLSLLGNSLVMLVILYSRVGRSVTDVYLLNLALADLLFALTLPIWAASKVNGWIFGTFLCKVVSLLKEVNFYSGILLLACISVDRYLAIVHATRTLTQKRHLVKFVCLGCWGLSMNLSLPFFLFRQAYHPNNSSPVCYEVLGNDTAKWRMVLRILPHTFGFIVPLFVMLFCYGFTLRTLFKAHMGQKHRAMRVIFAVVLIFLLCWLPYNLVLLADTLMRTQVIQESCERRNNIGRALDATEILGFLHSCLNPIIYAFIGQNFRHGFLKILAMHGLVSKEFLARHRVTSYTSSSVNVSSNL
In words: Inhibition of CX3CL1-stimulated CX3CR1 in human HTLA cells pre-incubated for 20 mins with centrifuged compound solution measured on day 4 by beta arrestin-recruitment mediated luciferase reporter gene assay.

The target of test [7] is T4, C-C chemokine receptor type 4 (Homo sapiens, UniProt P51679).
T4 sequence (P51679 whole entry): T2 sequence (whole entry)
In words: Inverse agonist activity at CCR4 in human HTLA cells assessed as depression of basal activity incubated for 20 mins by beta arrestin-recruitment mediated luciferase reporter gene assay in absence of CCL22. In kind it is cell-based. The procedure, abridged: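 β-Arrestin recruitment luciferase reporter in transfected HTLA cells without CCL22 agonist. Compounds ranged 0.001 nM to 100 μM final in HBSS/HEPES pH 7.4 buffer, with 20 min exposure in serum-free DMEM. Luminescence read on day 4.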

The target of test [8] is T1, Vasopressin V2 receptor. In words: Inhibition of vasopressin-stimulated vasopressin V2 receptor in human HTLA cells pre-incubated for 20 mins with Tween-80-treated compound solution measured on day 4 by beta arrestin-recruitment mediated luciferase reporter gene assay. In kind it is cell-based. A digest of the protocol: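 Transfected HTLA β-arrestin/tTA-luciferase reporter cells were kept serum-free on day 3 and given compound (0.001 nM–100 μM final, pH 7.4 HEPES-HBSS buffer) for 20 min. They were then stimulated with 1 μM vasopressin overnight at 37 °C. Media was removed before day-4 luciferase read; normalized to vehicle/reference, sigmoidal regression.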

The target of test [9] is T5, Cruzipain (Trypanosoma cruzi, UniProt P25779). In words: Inhibition of Trypanosoma cruzi cruzaine using Z-Phe-Arg-aminomethylcoumarin as substrate incubated for 5 mins by spectrofluorimetric analysis in absence of Tween-80. The procedure, abridged:
(§4)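 Cruzain at 0.4 nM final in 0.1 M sodium acetate pH 5.5 with 5 mM DTT and 1% DMSO. Compound preincubated with enzyme for 5 min, then 2.5 μM Z-FR-AMC added. Fluorescence increase (ex 355/em 460 nm) monitored for 5 min. Duplicate wells, two separate experiments. IC50 from variable-slope sigmoidal fit.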

Test [10] deals with T5, Cruzipain. In words: Inhibition of Trypanosoma cruzi cruzaine using Z-Phe-Arg-aminomethylcoumarin as substrate incubated for 5 mins by spectrofluorimetric analysis in presence of Tween-80. A digest of the protocol:
as §4

The nature of test [11]: Inhibition of AmpC beta lactamase (unknown origin) incubated for 5 mins by UV-Vis spectrophotometric analysis in presence of Triton X-100.
Test [12] in a line: Inhibition of AmpC beta lactamase (unknown origin) incubated for 5 mins by UV-Vis spectrophotometric analysis in absence of Triton X-100.
In test [13] the target is T1, Vasopressin V2 receptor. In words: Inhibition of vasopressin-stimulated vasopressin V2 receptor in human HTLA cells pre-incubated for 20 mins with centrifuged compound solution measured on day 4 by beta arrestin-recruitment mediated luciferase reporter gene assay.
For test [14], the target named is T1, Vasopressin V2 receptor. In words: Inhibition of vasopressin-stimulated vasopressin V2 receptor in human HTLA cells pre-incubated for 20 mins measured on day 4 by beta arrestin-recruitment mediated luciferase reporter gene assay. It counts as cell-based.
In test [15] the target is T4, C-C chemokine receptor type 4. In words: Inhibition of CCL22-stimulated CCR4 in human HTLA cells pre-incubated for 20 mins with Tween-80-treated compound solution measured on day 4 by beta arrestin-recruitment mediated luciferase reporter gene assay.
Test [16] has the same target. The test is described as §2. In kind it is cell-based. The procedure, abridged:
as §3

Test [17] has the same target. In words: Inhibition of CCL22-stimulated CCR4 in human HTLA cells pre-incubated for 20 mins measured on day 4 by beta arrestin-recruitment mediated luciferase reporter gene assay.

The values below come from ChEMBL document CHEMBL2321773, “Colloidal aggregation causes inhibition of G protein-coupled receptors” (J Med Chem, 2013).

Each structure is given as a SMILES string. Calls of active or inactive are those of the source. The rule behind the calls is not given here. Some results are limits rather than exact numbers.

T5 sequence (P25779 whole entry): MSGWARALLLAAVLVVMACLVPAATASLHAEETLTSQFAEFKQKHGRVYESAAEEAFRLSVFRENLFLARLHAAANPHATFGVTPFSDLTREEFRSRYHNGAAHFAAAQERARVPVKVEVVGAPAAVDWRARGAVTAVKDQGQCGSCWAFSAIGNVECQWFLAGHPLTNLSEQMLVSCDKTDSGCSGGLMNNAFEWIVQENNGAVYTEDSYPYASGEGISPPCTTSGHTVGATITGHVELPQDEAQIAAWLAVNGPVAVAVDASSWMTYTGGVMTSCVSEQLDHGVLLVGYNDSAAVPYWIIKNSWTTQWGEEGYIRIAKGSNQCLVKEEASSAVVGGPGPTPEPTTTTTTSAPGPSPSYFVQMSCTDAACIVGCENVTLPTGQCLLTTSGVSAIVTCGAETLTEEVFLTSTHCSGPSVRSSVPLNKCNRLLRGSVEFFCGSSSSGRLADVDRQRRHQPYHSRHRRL

As a reminder, the inhibition is the relative decrease from the control value, in per cent. On to `O=C1OC(c2cc(I)c(O)c(I)c2)(c2c(I)cc(O)cc2I)c2ccccc21` (stereo not drawn), for which the figures for the inhibition in test [1] and in test [2] were 7% and 77%, respectively. Besides, the inhibition result in test [3] and in [4] was “Active” in each case. In addition, the inhibition result in [5] and in test [6] was “inactive” throughout.
As for `O=c1c(O)c(-c2ccc(O)c(O)c2)oc2cc(O)cc(O)c12`, the inhibition entry in [6] is “inactive”.
In general, IC50 refers to the point on the concentration scale where inhibition reaches its midpoint. Turning to `Clc1ccccc1C(c1ccccc1)(c1ccccc1)n1ccnc1` [CLOTRIMAZOLE], in test [7], the IC50 was 1.6 µM. The inhibition entry in test [3] and in test [4] was “Active” throughout. Besides, the inhibition entry in test [8] and in test [5] was “inactive” in each case.
Consider `O=c1c(-c2ccc(O)cc2)coc2cc(O)cc(O)c12` [GENISTEIN], for which the 50% inhibitory concentration (IC50) in test [9] is 82.7 µM; in test [10] it was above 400 µM; in test [11], above 100 µM; in test [12] it was 16.7 µM.
Consider `CCC(C)n1ncn(-c2ccc(N3CCN(c4ccc(OCC5COC(Cn6cncn6)(c6ccc(Cl)cc6Cl)O5)cc4)CC3)cc2)c1=O` (stereo not drawn) [ITRACONAZOLE], for which the inhibition result in test [3] and in test [4] was “Active” each time. Moreover, the 50% inhibitory concentration (IC50) was 6.31 µM in [8]; 11.9 µM in test [13]; 0.794 µM in test [14]; 12.6 µM in [15]; 7.2 µM in test [16]; 0.501 µM in test [17].
As for `O=c1cc(-c2ccc(O)c(O)c2)oc2cc(O)cc(O)c12` [LUTEOLIN], the concentration for half-maximal inhibition (IC50) in test [9] is 27.3 µM; in test [10], 156 µM; in test [11] it was above 100 µM; in test [12] it was 21.9 µM.
